# Rows were chosen to be rich in hits. Some 2.3% of all compounds tested hit in one or more screens of this group.
# TAAR1 ag: agonists of human TAAR1. CHO RD-HGA16 TAAR1, Fluo-8 calcium fluorescence; vehicle wells 0%, saturating PEA agonist 100%. 360,000 tested, 0.99% active. activation, % at 3 µM. AID 624467. Q96RJ0;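 active means activation above the mean activation of all test compounds in the run plus 3 SD, cut at about 38% in these data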
# Target sequence (Q96RJ0 whole entry, looked up): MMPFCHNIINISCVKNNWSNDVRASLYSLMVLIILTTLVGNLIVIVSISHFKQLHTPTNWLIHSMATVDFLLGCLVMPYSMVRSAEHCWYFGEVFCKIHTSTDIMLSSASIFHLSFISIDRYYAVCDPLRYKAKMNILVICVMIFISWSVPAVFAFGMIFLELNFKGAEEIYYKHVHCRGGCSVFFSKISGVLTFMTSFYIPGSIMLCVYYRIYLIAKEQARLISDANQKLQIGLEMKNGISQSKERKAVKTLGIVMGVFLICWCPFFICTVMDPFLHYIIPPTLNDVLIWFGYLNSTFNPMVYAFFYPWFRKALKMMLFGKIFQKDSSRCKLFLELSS
#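 System: CHO-derived RD-HGA16 cells with stable Gα16 and human TAAR1 / Times: 17-24 h plating, Fluo-8 75 min 37 °C, 30 min RT / Technique: calcium-sensitive Fluo-8 signal, excitation 470-495, emission 515-575 nm / Measure: % activation relative to PEA EC100 response / Benchmarks: DMSO and PEA EC100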
# OXTR agonist: activates the human oxytocin receptor | P30559 | CHO-OTR cells, Fluo-8 calcium fluorescence; normalized: DMSO 0%, oxytocin 100% | activation, % at 3 µM | 320,000 tested, 0.32% active;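 active means activation above the mean of all tested compounds plus 3 SD, cutoff set per screening run, cut at about 20% in these data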;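 further: peak over basal fluorescence ratio from a 100 s FLIPR kinetic read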
# TAAR1 antagonist: antagonists of human TAAR1; Q96RJ0; CHO RD-HGA16 TAAR1, Fluo-8 calcium fluorescence, antagonist; inhibition, % at 3 µM; 360,000 tested, 1.5% active;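 active means inhibition above a per-plate cutoff, the mean inhibition of test compounds on that plate plus 3 SD, cut at about 49% in these data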;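 further: 0% = DMSO plus EC80 beta-PEA response and 100% = DMSO alone without agonist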
#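 System: CHO RD-HGA16 cells bearing hTAAR1. Reagent: EC80 β-phenethylamine stimulus. Schedule: seeding 17-24 h prior, 75-min 37 °C, 30-min RT dye loading. Signal: Fluo-8 intracellular calcium dye fluorescence, real-time kinetic reads. Read-out: % inhibition from peak post-agonist over basal fluorescence ratio. Benchmarks: vehicle wells and EC80 agonist wells. Replicates: n of 1.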
# OXTR potentiate: potentiates the human oxytocin receptor response; P30559; CHO-OTR cells, Fluo-8 calcium fluorescence, potentiator mode; 0% = oxytocin EC15, 100% = EC100; activation, % at 3 µM; 320,000 tested, 0.061% active;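 active means activation above that plate's cutoff, the mean activation of tested compounds plus 3 SD, cut at about 6.6% in these data, passing the limit was not always enough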;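 further: 100% uses oxytocin at 75 nM as the full agonist control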
#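 System: human OTR in CHO cells; Also added: sub-maximal oxytocin, roughly EC15; Timing: compound 6 min at room temperature before oxytocin, 100 s read; Technique: Fluo-8 intracellular calcium fluorescence, ex 470-495, em 515-575 nm; Controls: oxytocin EC15 low and EC100 high; Replication: singlicate.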
# V1R ag counter: activates human V1a receptor in oxytocin agonist counter-screen; activation, % at 3 µM; CHO-V1R cells, Fluo-8 calcium fluorescence, agonist mode; 0% DMSO, 100% 3 nM vasopressin; 320,000 tested, 0.25% active; P37288;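 active means activation above the mean activation of all tested compounds plus 3 SD, per screening run, cut at about 20% in these data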;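 further: signal is peak over basal fluorescence ratio across a 100 second FLIPR read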
# TAAR1 nonsel count: counter-screen for TAAR1 antagonists: nonselective antagonists. shares compounds with TAAR1 antagonist. counterscreen cell line, calcium fluorescence, antagonist mode. inhibition, % at 3 µM. 2,400 tested, 77% active; in the data active means inhibition above about 22%;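 further: CHO-Ga16 host cells stimulated with ATP at an EC80 level; 0% = agonist EC80 plus vehicle and 100% = vehicle without agonist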
# TAAR1 ant conf: human TAAR1 antagonism, confirmed | 2,400 tested, 40% active | TAAR1-expressing cells, fluorescence antagonist read-out | inhibition, % at 3 µM | shares compounds with TAAR1 antagonist; in the data active means inhibition above about 49%;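 further: CHO-Ga16 host cells challenged with agonist PEA near its EC80; 0% = agonist at EC80 plus vehicle and 100% = vehicle with no agonist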
# Ga16 ag counter: counter-screen for TAAR1 antagonists: nonselective Ga16 agonists | shares compounds with TAAR1 antagonist | Ga16-expressing cells, calcium fluorescence, agonist counterscreen | activation, % at 3 µM | 2,400 tested, 18% active; in the data active means activation above about 12%;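 further: 0% = vehicle wells and 100% = saturating stimulus response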
# TAAR1 ag count: counter-screen for human TAAR1 antagonists: TAAR1 agonists | shares compounds with TAAR1 antagonist | hTAAR1 cell line, fluorescence activation, agonist mode | activation, % at 3 µM | 2,400 tested, 2% active | AID 651955; in the data active means activation above about 37%;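 further: CHO cells stably expressing TAAR1 with calcium dye readout; 0% = DMSO vehicle and 100% = full agonist response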
# * marks the source's active call; other numbers are inactive results; . = no result shown.
SMILES,TAAR1 ag,OXTR agonist,TAAR1 antagonist,OXTR potentiate,V1R ag counter,TAAR1 nonsel count,TAAR1 ant conf,Ga16 ag counter,TAAR1 ag count
CC1CCc2cc(F)ccc2N1C(=O)CSc1nnc2c(n1)[nH]c1ccccc12 (stereo not given),13.3,-0.5,56.2*,-17.7,1.2,34.0*,58.0*,7.3,9.3
COc1cc(-c2cc(C(=O)Nc3ccncc3)c3ccccc3n2)cc(OC)c1OC,23.4,1.5,61.1*,-4.1,1.5,27.9*,48.5,7.8,6.4
C[C@H](CO)NC(=O)c1[nH]cnc1C(=O)Nc1ccc(CNC(=O)OC(C)(C)C)cc1,1.6,.,-6.4,.,.,.,.,.,.
CCCCc1c(-c2ccc(F)cc2)ncn1CCc1ccccc1OC,26.2,.,54.5*,.,.,23.1*,38.3,3.3,42.6*
CCc1nc2ccc(C(=O)Nc3ccc(OC)c(OC)c3)cn2c1N(C)Cc1ccc(OC)cc1,3.1,.,43.0,.,.,.,.,.,.
CCc1ccc(/C=N/NC(=O)c2ccccn2)cc1,0.9,-0.8,-5.8,-7.8,-0.5,.,.,.,.
CCOC(=O)CNC(=O)CNC(=O)c1nn(-c2ccc(OC)c(OC)c2)c(=O)c2ccccc12,5.2,0.5,-5.2,0.4,-0.1,.,.,.,.
CCSc1nnc(NC(=O)C2Cc3ccccc3CN2C(=O)c2ccco2)s1 (stereo not given),8.6,1.5,-10.0,-8.0,1.7,.,.,.,.
COC(=O)c1cc(NC(=O)COC(=O)C2COc3ccccc3O2)cc(C(=O)OC)c1 (stereo not given),9.4,0.3,72.1*,-7.5,0.2,26.4*,42.3,7.6,4.3
COc1ccccc1CN(C(=O)CNC(=O)c1ccco1)C(C(=O)NCC1CCCO1)c1ccccc1 (stereo not given),16.7,4.6,68.4*,-5.9,4.2,31.6*,47.1,7.8,10.2
COCCOC(=O)c1c(C)oc2ccc(OC(=O)c3c(OC)cccc3OC)cc12,9.8,-0.2,51.1*,-16.1,2.2,32.1*,43.5,6.0,5.2
CC(=O)NC(=S)Nc1ccccc1N1CCN(C(=O)c2ccccc2)CC1,14.8,0.7,6.4,-4.2,1.4,.,.,.,.
O=C(N/N=C/C=C/c1ccccc1[N+](=O)[O-])c1cc(-c2cccnc2)nc2ccccc12,10.9,-0.7,59.1*,-13.8,-0.3,32.8*,42.6,4.2,-1.3
CC(=O)Nc1ccc(S(=O)(=O)N(C)CC(=O)OCC(=O)c2cc(C)n(-c3ccc4c(c3)OCO4)c2C)cc1,11.4,-0.4,55.7*,-6.2,0.5,22.7*,35.9,7.4,5.7
CCCCNCc1cc2ccccc2o1,1.6,0.9,103.5*,-6.6,0.6,-1.8,-0.6,7.1,17.6
CN(c1ccccc1)S(=O)(=O)c1cccc(C(=O)OCC(=O)NCc2ccccc2)c1,4.9,1.5,25.4,-4.6,2.8,.,.,.,.
COc1cccc(N2C(=O)C3ON(c4ccccc4)C(c4cccs4)C3C2=O)c1 (stereo not given),2.1,-0.6,54.5*,-8.1,0.1,23.6*,40.9,7.3,8.2
C=CCNC(=O)/C(=C\C=C\c1ccccc1)NC(=O)c1ccccc1Cl,13.0,0.5,61.6*,-9.7,-0.5,24.9*,35.9,6.3,6.8
COC(=O)CN(c1ccc(OC)cc1)S(=O)(=O)c1ccc(OC)c(OC)c1,4.6,-0.4,-4.2,-7.6,1.8,.,.,.,.
CCN1CCN(C(=O)CCCCCn2c(=O)[nH]c3cc(C(=O)OC)ccc3c2=O)CC1,0.4,7.1,1.2,-9.8,-0.1,.,.,.,.
Cc1cc(C)cc(NC(=O)COC(=O)CNC(=O)C2CCCCC2)c1,21.1,-2.5,-28.7,0.3,0.5,.,.,.,.
